PfHsp90 set2 – growth inhibition of PfHsp90-expressing yeast, primary screen, antimalarial PfHsp90 inhibitor project, S. cerevisiae, BacTiter-Glo luminescence, single point, set 2 | BacTiter-Glo ATP, 48 h; yeast lacking PDR1 and PDR3 efflux regulators | inhibition, % at 9.4 µM | 310,000 compounds, 0.32% hits | AID 504621, 2011;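 active = every replicate shows inhibition above about 80%, whatever the replicate mean, limit read from the data; inconclusive = mean inhibition reaches the set limit but some replicate falls short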;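 note: 0% = DMSO neutral controls and 100% = 20 µM radicicol positive controls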
HSF1 activator – HSF-1 activators, primary screen, NIH3T3-HGL cells, MG132 stress, luminescence, single point | NIH3T3-HGL HSF-1 luciferase reporter, 8 h; 100% = twice DMSO control signal | AID 504408, 2011 | 300,000 compounds, 1.7% hits | activation, % at 9 µM;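 active = mean replicate activation of at least 50% with a set share of replicates each reaching 50%; inconclusive = only one of those two conditions met; inactive = mean below 50% and too few replicates reaching it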;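 note: 0% = median of the neutral control wells and 100% = twice that signal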
T cruzi inh – inhibitors of intracellular T. cruzi growth, primary screen, luminescence, NIH3T3 host cells; T. cruzi beta-gal in NIH3T3, 90 h; inhibition, % (test concentration not listed); 300,000 compounds, 1.4% hits; AID 1885, 2009;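 active = mean inhibition across valid replicates above about 55%, limit read from the data; inconclusive = mean below that limit but half or more replicates reach it; inactive = mean below it, under half of replicates reach it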;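 note: signal also drops with host cell toxicity which is not excluded here; 0% = plate median of DMSO wells and 100% = zero luminescence signal; higher percent means less beta-gal luminescence so fewer parasites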
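Incubation – ≥90 h infection period, 3 h prior cell attachment · System – NIH/3T3 fibroblasts plus reporter T. cruzi · Doses – compound pinned at 50 nL/well, DMSO · Read-out basis – percent inhibition of parasite-derived β-gal signal · Signal – luminescent β-galactosidase signal after 60 min lysis · Also added – 5000 T. cruzi trypomastigotes/well · Medium – Low-serum DMEM with 2% FBS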
Glyco luc inh – increase of ERlucT glycosylation luciferase signal, primary screen, N-linked glycosylation inhibitor project, D54 ERlucT cells, luminescence, set 2 | D54 ERlucT glycosylation luciferase reporter, 24 h; percent of 100 nM tunicamycin response | reporter increase, % at 12.5 µM | 360,000 compounds, 0.23% hits;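 active = mean luciferase reporter signal, scaled so untreated is 0 and the glycosylation-blocking control 100, at or above a set limit in every replicate; inconclusive = mean reaches the limit but not every replicate does; inactive = mean below the limit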;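 note: luciferase carries N-glycosylation sites so blocking glycosylation raises the light; 0% = median of neutral control wells and 100% = median of 100 nM tunicamycin wells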
CaV13 FRET inh – Disruptors of the CACNA1D IQ motif to Ca2+-dependent inactivation inhibitor domain association, primary screening, Förster resonance energy transfer in intact living … | HEK cells, CFP/YFP FRET ICDI-IQ, plate reader, 10 min; percent FRET-ratio fall versus neutral wells | inhibition, % at 12.3 µM | 340,000 compounds, 0.098% hits;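 active = mean replicate inhibition of at least 30% and at least 1% of replicates passing that level; inconclusive = only one of the two criteria is met; inactive = neither criterion is met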;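 note: 0% = median of the neutral control wells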
PvdQ inh – P. aeruginosa PvdQ acylase inhibitors, primary screen, biochemical, fluorescence, plate reader and imaging, single point | PvdQ acylase [Pseudomonas aeruginosa LESB58] | 340,000 compounds, 0.063% hits | purified PvdQ acylase | inhibition, % at 10 µM | AID 488965, 2010; in the data active = inhibition above about 30%, passing the limit was not always enough; inconclusive = no clear call, values can overlap the other calls;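 note: 0% = vehicle neutral wells and 100% = reference inhibitor wells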
The depositor's hits bear a star; u = inconclusive; x = no result shown. Rows were chosen to be rich in hits. Some 3% of all compounds tested hit in one or more screens of this group.

SMILES	PfHsp90 set2	HSF1 activator	T cruzi inh	Glyco luc inh	CaV13 FRET inh	PvdQ inh
S=P(NCCSCc1ccccc1)(N1CC1)N1CC1	x	x	x	0	-2	-15
Cc1ccsc1C(=O)C1CCCN(Cc2cnc(N3CCOCC3)s2)C1 (centres undefined)	15	3	60*	-2	-2	4
C[n+]1c(-c2ccccc2)c2cc(N)ccc2c2ccc(N)cc21	-35	-8	62*	-16	-10	17
COC(=O)C1=C(C(=O)OC)C2OC1c1cc3ccccc3cc12	132*	59*	x	-21	-6	-13
Cc1cccc(N=Cc2c(O)n(-c3ccccc3C)c(=O)[nH]c2=O)c1	-9	x	-13	0	-7	1
COc1ccc2nc(-c3ccc(CN4CCC(n5c(=O)[nH]c6cc(Cl)ccc65)CC4)cc3)c(-c3ccccc3)nc2c1	x	x	x	x	-15	x
O=c1[nH]c(=S)[nH]c(O)c1N=Nc1ccc2c(c1)OCCO2	6	73*	-9	-8	-1	-7
Clc1cccc(N2Cc3cc(-c4ccccc4)ccc3-n3nncc3C2)c1	x	x	x	40*	-9	x
N#Cc1ccc(NC(=S)N2Cc3cc(Br)ccc3-n3nncc3C2)cc1	x	x	x	x	-3	x
CCCCn1c(O)c(C(C)=NCCCN(C)C)c(=O)[nH]c1=O	x	12	45	0	-6	7
Cn1c(=O)oc(=O)c2ccccc21	x	x	x	0	-10	-6
CCOC(=O)CC(SP1(=S)OCC2(CC=CCC2)CO1)C(=O)OCC (centres undefined)	6	x	x	-2	-3	1
S=C(NCCc1ccccc1)N1Cc2ccccc2-n2nncc2C1	x	x	x	-3	-2	x
O=C1NC(=O)N(Cc2ccccc2)C(=O)/C1=C\c1ccco1	-2	-4	5	13	-5	-16
Oc1cc(Cl)c(Cl)c(Cl)c1Cl	104*	x	x	2	-8	0
CCCC(CCC)C(=O)OC[N+](C)(C)CCOC(=O)C(O)(c1ccccc1)C1CCCC1 (centres undefined)	-12	-8	55*	-1	11	-20
Cc1ccsc1C(=O)C1CCCN(Cc2sc(N(C)C)nc2Cl)C1 (centres undefined)	-9	22	47	-1	-5	8
CN1CCc2nc3sc(C#N)c(N)c3c(-c3cccs3)c2C1	0	-4	67*	u	-9	-7
O=S(=O)(c1ccc2ccccc2c1)N1Cc2cc(Br)ccc2-n2nncc2C1	x	x	x	x	-4	x
CN1CCc2nc(N)c(C#N)c(-c3ccccc3)c2C1	-15	4	-10	0	-7	-17
CC1C(=O)CC2(C(C)C)CC12 (centres undefined)	x	x	x	4	x	x
CC/C=C/CC(=O)N[C@@H](c1ccccc1)[C@@H](O)C(=O)O[C@H]1C[C@@]2(O)[C@@H](OC(=O)c3ccccc3)C3[C@](C)(C(=O)[C@H](OC(C)=O)C(=C1C)C2(C)C)[C@@H](O)C[C@H]1OC[C@@]31OC(C)=O (some centres undefined)	-4	-12	45	14	x	-1
CN1C(=O)/C(=C\c2ccc(Br)s2)C(=O)NC1=S	56	-17	-6	6	-4	-16
Cn1ncnc2c(=O)n(C)c(=O)nc1-2	-4	-95	63*	-23	x	8
CC(=O)O[C@@]12CO[C@@H]1C[C@@H](O)[C@@]1(C)C(=O)[C@H](O)C3=C(C)[C@@H](OC(=O)[C@H](O)[C@@H](NC(=O)c4ccccc4)c4ccccc4)C[C@@](O)([C@@H](OC(=O)c4ccccc4)C12)C3(C)C (some centres undefined)	0	-26	71*	6	x	-11
SMILES	PfHsp90 set2	HSF1 activator	T cruzi inh	Glyco luc inh	CaV13 FRET inh	PvdQ inh
Cc1ccc(-c2nn(Cc3ccccc3)cc2C=O)cc1	-28	53*	9	0	0	-13
C=CC12CN(C)C3C4COC(CC41)C1(C(=O)Nc4ccccc41)C32 (centres undefined)	x	x	x	-2	x	x
CCC1(CC)C(=O)N(Cc2ccccc2)C(=O)N(Cc2ccccc2)C1=O	3	-27	61*	0	x	28
CCc1ccc(CN2CCCC(C(=O)c3sccc3C)C2)o1 (centres undefined)	-22	35	55*	-1	4	-4
CN(C)C(=O)Oc1ccc2c(c1)O/C(=C\c1ccc(Cl)cc1)C2=O	-6	57*	2	-1	-3	-7
COC1CCC(OC2CC(C3(C)CCC4(CC(O)C(C)C(C(C)/C=C(\C)C(=O)C(C)CC(C)C(=O)O)O4)O3)OC3(OC(C4OC(O)(CO)C(C)CC4C)CC3C)C2C)OC1C (centres undefined)	106*	x	x	-15	-3	-5
CCOC(=O)c1c(C)n(Cc2ccc3c(c2)OCO3)c2ccc(O)cc12	x	62*	-5	-3	-3	9
C=C(C)[C@@]12OC3(c4ccccc4)O[C@@H]1C1[C@@H]4O[C@]4(CO)[C@@H](O)[C@]4(O)C(=O)C(C)=C[C@H]4[C@@]1(O3)[C@H](C)[C@H]2OC(=O)/C=C/C=C/c1ccccc1 (some centres undefined)	x	-10	57*	53*	x	-5
Cc1cc(N2CCNC[C@@H]2C)ccc1N1CCN[C@@H](C)C1	x	x	x	x	-2	x
Cc1ccc(N2C(=O)NC(=O)/C(=C/C=C/c3ccco3)C2=O)cc1	-4	u	-4	u	-5	5
N#Cc1ccc2nc(-c3ccc(CN4CCC(n5nnc6ccccc65)CC4)cc3)c(-c3ccccc3)nc2c1	x	x	x	x	-9	x
Cc1cc(C(=O)N=Nc2c(O)n(C)c3ccccc23)c(C)o1	18	80*	30	-5	-3	-11
Clc1ccc(C(Cn2ccnc2)OCc2csc3c(Cl)cccc23)c(Cl)c1 (centres undefined)	86*	x	x	-5	-5	-18
CCCCCC[N+](=O)[O-]	1	x	x	2	x	-15
CCC(C)C(=O)N[C@@H](c1ccccc1)[C@@H](O)C(=O)O[C@H]1C[C@@]2(O)[C@@H](OC(=O)c3ccccc3)C3[C@](C)(C(=O)[C@H](OC(C)=O)C(=C1C)C2(C)C)[C@@H](O)C[C@H]1OC[C@@]31OC(C)=O (some centres undefined)	1	-20	57*	10	x	-16
O=C1NC(=O)N(Cc2ccc(F)cc2)C(=O)/C1=C\C=C\c1ccco1	21	82*	-57	u	-3	-6
CCc1ccc(N2C(=O)NC(=O)/C(=C\C=C\c3ccco3)C2=O)cc1	7	-7	-5	46*	-4	-9
CC(C)(C)c1cc(O)ccc1O	x	x	x	x	-4	x
Cc1cc(C)cc(N2C(=O)NC(=O)/C(=C\C=C\c3ccco3)C2=O)c1	2	u	-3	56*	-5	2
Oc1cc(Cl)c(Cl)cc1Cl	x	x	x	x	-5	x
Cc1ccc(-c2nn(Cc3ccccc3)cc2C(=O)O)cc1	16	5	-7	0	5	0
CC1CN=C(Nc2ccccc2)S1 (centres undefined)	-2	52*	-19	2	-13	-6
COc1cccc(CCNCc2cccc(C(F)(F)F)c2)c1	-32	-12	64*	0	-4	4
CCCCn1c(O)c(C(CC)=NCCCN(C)C)c(=O)[nH]c1=O	-7	-7	57*	0	-6	4
